Measurements reported in the RNAGym collection of RNA variant scans (doi:10.1038/s41586-018-0170-7).

B1: tRNA (parent)
chain: GUUCCGUUGGCGUAAUGGUAACGCGUCUCCCUCCUAAGGAGAAGACUGCGGGUUCGAGUCCCGUACGGAACG

Variants of: B1
Assay: yeast fitness, log relative to wild type (ln ratio); higher = fitter; tRNA-Arg(CCU), competitive growth, 37 C, 1 M NaCl
Procedure, shortened: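 In BY4742 missing the chromosomal gene, a combinatorial tRNA-Arg(CCU) variant library was maintained on a HIS3 centromeric plasmid. Selection ran ~6.5 generations (~26.5 h) in SC-HIS 1M NaCl at 37 °C, following 4 generations in SC-HIS at 30 °C, with three outputs per input and variant counts by 125 bp paired-end Illumina sequencing. Fitness is the natural log of a genotype's generations relative to the wild type's, with generations taken as inverse-variance-weighted, OD-scaled log2 output/input frequency.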

Row | Variant | yeast fitness (ln)
1 | GUUCCGUUGGCGUAAUGGUAACGCGUUUCCCUCCUAAGGAGACGACUGCGGGUUCGAGUCCCGUACGGGAUG | -0.44
2 | GUUCCUUUGGCGUAAUGGUAACGCGUUUCCCUCCUAAGGAGAAGACUGCGGGUUCGAGUCCCGUACGGAACG | -0.111
3 | GUUCCUUUGGCGUAAUGGUAACGCGUUUCCCUCCUAAGGAGAAGACUGCGGGUUCGAGUCCCGUAUGGAUCG | -0.261
4 | ACUCCGUUGGCGUAAUGGUAACGCGUUUCCCUCCUAAGGAGACGAUUGCGGGUUCGAGUCCCGUACGGGUUG | -0.215
5 | GCUCCUUUGGCGUAAUGGUAACGCGUUUCCCUCCUAAGGAGACGAUUGCGGGUUCGAGUCCCGUACGGGUUG | -0.309
6 | ACUCCUUUGGCGUAAUGGUAACGCGUUUCCCUCCUAAGGAGACGAUUGCGGGUUCGAGUCCCGUAUGGAGUG | -0.0871
7 | AUUCCGUUGGCGUAAUGGUAACGCGUUUCCCUCCUAAGGAGACGAUUGCGGGUUCGAGUCCCGUAUGGGAUG | -0.361
8 | AUUCCGUUGGCGUAAUGGUAACGCGUCUCCCUCCUAAGGAGACGACUGCGGGUUCGAGUCCCGUACGGGGUG | -0.353
9 | AGUCCUUUGGCGUAAUGGUAACGCGUCUCCCUCCUAAGGAGAAGAUUGCGGGUUCGAGUCCCGUAUGGGUCG | -0.288
10 | GUUCCAUUGGCGUAAUGGUAACGCGUCUCCCUCCUAAGGAGAAGAUUGCGGGUUCGAGUCCCGUAUGGAUUG | -0.423
11 | AGUCCGUUGGCGUAAUGGUAACGCGUUUCCCUCCUAAGGAGAAGACUGCGGGUUCGAGUCCCGUACGGGUCG | -0.188
12 | AGUCCUUUGGCGUAAUGGUAACGCGUUUCCCUCCUAAGGAGACGAUUGCGGGUUCGAGUCCCGUAAGGAGUG | -0.369
13 | AUUCCAUUGGCGUAAUGGUAACGCGUCUCCCUCCUAAGGAGAAGAUUGCGGGUUCGAGUCCCGUACGGAACG | -0.0333
14 | GUUCCAUUGGCGUAAUGGUAACGCGUUUCCCUCCUAAGGAGACGACUGCGGGUUCGAGUCCCGUAAGGAUCG | -0.204
15 | GUUCCGUUGGCGUAAUGGUAACGCGUCUCCCUCCUAAGGAGACGAUUGCGGGUUCGAGUCCCGUAAGGAAUG | -0.0684
16 | AGUCCGUUGGCGUAAUGGUAACGCGUCUCCCUCCUAAGGAGACGACUGCGGGUUCGAGUCCCGUAUGGGUCG | -0.287
17 | ACUCCGUUGGCGUAAUGGUAACGCGUCUCCCUCCUAAGGAGACGAUUGCGGGUUCGAGUCCCGUACGGAAUG | -0.0678
18 | GUUCCGUUGGCGUAAUGGUAACGCGUUUCCCUCCUAAGGAGAAGAUUGCGGGUUCGAGUCCCGUAAGGAAUG | -0.0951
19 | GCUCCUUUGGCGUAAUGGUAACGCGUUUCCCUCCUAAGGAGAAGACUGCGGGUUCGAGUCCCGUAUGGGUUG | -0.566

Row | Variant | yeast fitness (ln)
20 | ACUCCGUUGGCGUAAUGGUAACGCGUCUCCCUCCUAAGGAGAAGAUUGCGGGUUCGAGUCCCGUAUGGAGCG | -0.129
21 | AUUCCAUUGGCGUAAUGGUAACGCGUCUCCCUCCUAAGGAGAAGACUGCGGGUUCGAGUCCCGUACGGAGCG | -0.156
22 | GUUCCGUUGGCGUAAUGGUAACGCGUCUCCCUCCUAAGGAGAAGAUUGCGGGUUCGAGUCCCGUAUGGAGUG | -0.0752
23 | ACUCCAUUGGCGUAAUGGUAACGCGUCUCCCUCCUAAGGAGAAGACUGCGGGUUCGAGUCCCGUACGGAUUG | -0.126
24 | GCUCCUUUGGCGUAAUGGUAACGCGUCUCCCUCCUAAGGAGAAGACUGCGGGUUCGAGUCCCGUAAGGGUCG | -0.25
25 | AUUCCUUUGGCGUAAUGGUAACGCGUCUCCCUCCUAAGGAGAAGAUUGCGGGUUCGAGUCCCGUACGGAUCG | -0.14
26 | GGUCCAUUGGCGUAAUGGUAACGCGUUUCCCUCCUAAGGAGACGAUUGCGGGUUCGAGUCCCGUACGGGGCG | -0.183
27 | GCUCCAUUGGCGUAAUGGUAACGCGUCUCCCUCCUAAGGAGAAGACUGCGGGUUCGAGUCCCGUACGGAACG | 0.0247
28 | GCUCCAUUGGCGUAAUGGUAACGCGUUUCCCUCCUAAGGAGACGACUGCGGGUUCGAGUCCCGUACGGGUUG | -0.384
29 | GGUCCUUUGGCGUAAUGGUAACGCGUUUCCCUCCUAAGGAGAAGAUUGCGGGUUCGAGUCCCGUACGGAACG | -0.1
30 | GGUCCGUUGGCGUAAUGGUAACGCGUCUCCCUCCUAAGGAGACGAUUGCGGGUUCGAGUCCCGUAUGGGACG | -0.199
31 | GGUCCUUUGGCGUAAUGGUAACGCGUUUCCCUCCUAAGGAGAAGAUUGCGGGUUCGAGUCCCGUAAGGGUUG | -0.314
32 | AUUCCGUUGGCGUAAUGGUAACGCGUCUCCCUCCUAAGGAGAAGAUUGCGGGUUCGAGUCCCGUAAGGGUCG | -0.0801
33 | GCUCCGUUGGCGUAAUGGUAACGCGUCUCCCUCCUAAGGAGACGAUUGCGGGUUCGAGUCCCGUACGGGGUG | -0.00607
34 | GCUCCGUUGGCGUAAUGGUAACGCGUUUCCCUCCUAAGGAGAAGAUUGCGGGUUCGAGUCCCGUAUGGAGCG | -0.04
35 | GGUCCGUUGGCGUAAUGGUAACGCGUCUCCCUCCUAAGGAGAAGAUUGCGGGUUCGAGUCCCGUACGGAUCG | -0.00122
36 | GUUCCUUUGGCGUAAUGGUAACGCGUCUCCCUCCUAAGGAGACGACUGCGGGUUCGAGUCCCGUAUGGAACG | -0.23
37 | GCUCCUUUGGCGUAAUGGUAACGCGUUUCCCUCCUAAGGAGACGAUUGCGGGUUCGAGUCCCGUACGGAUUG | -0.182
